Compound activity deposited in PubChem BioAssay by Johns Hopkins Ion Channel Center.
Most compounds without a hit are left out; they make up all but 2.3% or so of the library.
TRPC4 inh = TRPC4 (mouse) channel inhibition | Q9QUQ5 | HEK293 TRPC4beta/mu-opioid, DAMGO-evoked Fluo4 calcium flux; stronger effect = lower value | B-score at 10 µM | actives 0.39% (n = 300,000) | AID 2247;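 active = B-score over 3 SD under the library average, no early fluorescence shift, positive overall ratio signal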
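Assay system: HEK293 cells with stable TRPC4beta plus mu-opioid receptor expression; Probe or stimulus: DAMGO in two steps, submaximal then maximal; Dosing: single-point compound dosing; Measured by: Fluo4 calcium-dye fluorescence, kinetic read; Read-out basis: B score from integrated Fluo4 fluorescence ratio.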
TRPC4 PAM = allosterically enhances the mouse TRPC4 cation channel. Q9QUQ5. HEK293 TRPC4beta/mu-opioid, DAMGO EC20, Fluo-4 Ca2+ flux; stronger effect = higher value. B-score at 10 µM. actives 0.42% (n = 310,000). AID 2227;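 active = B-score of calcium response area above 5 SD of library B-scores, with initial fluorescence ratio within 5 SD of library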;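 note: B-score of integrated fluorescence ratio over time as area under calcium response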
TRPC6 inhibitor = inhibitors of mouse TRPC6 channel | Q61143 | HEK293-TRPC6, membrane potential dye, ACh-evoked depolarization; stronger effect = lower value | B-score at 10 µM | actives 1.1% (n = 310,000) | AID 2553;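 active = B-score under library mean minus 3 SD, initial fluorescence not abnormally high, positive integrated signal ratio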;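 note: B-score derived from integrated fluorescence ratio over the kinetic read; more negative B-score means stronger inhibition of depolarization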
TRPC6 activator = mouse TRPC6 channel activation. HEK293-TRPC6 membrane potential dye fluorescence; stronger effect = higher value. actives 0.13% (n = 310,000). Q61143. B-score at 10 µM;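 active = B-score of the integrated fluorescence ratio above library mean plus 3 SD, and starting fluorescence ratio within library mean plus 5 SD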;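 note: higher score means more depolarization so channel activation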
TRPC4 act = TRPC4 (mouse) channel activation; Q9QUQ5; HEK293 TRPC4beta/mu-opioid, Fluo4 calcium fluorescence; stronger effect = higher value; B-score at 10 µM; actives 0.49% (n = 310,000); AID 2237;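 active = B-score above 5 SD of library B-scores, and initial fluorescence ratio not above library mean plus 5 SD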;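 note: positive B-score marks a calcium rise read as TRPC4 activation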
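Technique: kinetic Fluo4 calcium fluorescence; Test system: TRPC4beta and mu-opioid receptor HEK293 stable cells; Measure: B-scored integrated calcium fluorescence ratio; Benchmarks: low control buffer alone, high control maximal DAMGO; Schedule: 45 min room-temperature Fluo4 loading, 110 s read.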
TRPC4 spec 2 = mouse TRPC4 off-target activity of TRPC6 inhibitors, second screen; shares compounds with TRPC6 inhibitor; HEK293 TRPC4/MOR, membrane potential dye fluorescence; channel activated by saturating DAMGO dose; inhibition, % at 10 µM; actives 42% (n = 920);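 active = compounds whose fluorescence signal differed from control wells by over 3 SD, either direction, in both duplicate plates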
TRPC4 spec = mouse TRPC4 off-target activity of TRPC6 inhibitors | shares compounds with TRPC6 inhibitor | HEK293 TRPC4/mu-opioid, membrane potential fluorescence | activity change, negative = inhibition, % at 10 µM | actives 61% (n = 920) | AID 2777;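 active = rise or fall in signal beyond 3 SD of buffer-only wells in both replicate plates, either sign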;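 note: integrated kinetic ratio of fluorescence range over baseline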
HEK293 MPD ctr 2-1 = second counter-screen for TRPC6 inhibitors: parental HEK293 cells. AID 2779. shares compounds with TRPC6 inhibitor. signal change vs control, % at 10 µM. parental HEK293 membrane potential dye fluorescence; maximal acetylcholine challenge after compound addition. actives 31% (n = 920);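 active = membrane potential signal moving either way by over 3 SD of the maximum-effect control, in both duplicate plates, meaning non-specific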
HEK293 MPD ctr-1 = counter-screen for TRPC6 inhibitors: effect in parental HEK293 cells. shares compounds with TRPC6 inhibitor. membrane potential signal change, % at 10 µM. actives 60% (n = 920). parental HEK293 membrane potential dye fluorescence;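 active = membrane potential signal shifting up or down by more than 3 SD of buffer-only wells, on both duplicate plates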
HEK293 MPD ctr-2 = parental HEK293 nonspecific activity of TRPC6 modulators. shares compounds with TRPC6 inhibitor. membrane potential dye fluorescence. membrane potential signal change, % at 10 µM. actives 51% (n = 2,400);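 active = membrane potential signal moves up or down beyond 5 SD from buffer-only wells, on both duplicate plates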
HEK293 MPD ctr 2-2 = parental HEK293 nonspecific activity of TRPC6 modulators, second screen; AID 488926; shares compounds with TRPC6 inhibitor; inhibition, % at 10 µM; actives 14% (n = 2,400); membrane potential dye fluorescence; after compound, maximal acetylcholine stimulation;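 active = membrane potential signal drops by more than 5 SD from the mean control signal, in both duplicate plates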;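 note: plate controls were acetylcholine ECmax control wells for no effect and buffer only wells for full effect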
TRPC4/MOR mod = selectivity of TRPC6 modulators against mouse TRPC4 | shares compounds with TRPC6 inhibitor | HEK293 TRPC4/mu-opioid, membrane potential fluorescence | percent change from control (negative = decrease, positive = increase), % at 10 µM | actives 69% (n = 2,400) | AID 488927;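 active = membrane potential signal moved up or down beyond 5 SD of buffer control wells, in both duplicate plates, actives on both sides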;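 note: plate controls were assay buffer wells for no effect and DAMGO maximal-effect wells for full effect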
TRPC4/MOR inh 2 = second check of whether TRPC6 modulators also affect mouse TRPC4 | shares compounds with TRPC6 inhibitor | HEK293 TRPC4/mu-opioid, membrane potential dye fluorescence; stimulated with maximal-effect DAMGO | inhibition, % at 10 µM | actives 55% (n = 2,400) | AID 488928;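 active = drop in membrane potential signal beyond 5 SD of the control wells in both duplicate plates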;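 note: TRPC4 counter screen for TRPC6 hits run under conditions tuned for TRPC6 not TRPC4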
TRPC6 block conf = confirmation of mouse TRPC6 inhibitors. HEK293-TRPC6, membrane potential dye, ACh-evoked depolarization. inhibition, % at 10 µM. actives 43% (n = 3,300). shares compounds with TRPC6 inhibitor. AID 488960;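 active = fluorescence ratio falls more than 5 SD below the full-stimulation control mean, in both duplicate runs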;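 note: integrated fluorescence ratio of peak minus minimum over baseline after agonist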
TRPC6 act conf = mouse TRPC6 activator confirmation; activation, % at 10 µM; actives 11% (n = 2,800); HEK293-TRPC6 membrane potential dye fluorescence, FDSS; AID 488961; shares compounds with TRPC6 inhibitor;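 active = ratio signal rise beyond 5 SD above unstimulated control wells' mean, seen in both duplicate runs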;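 note: plate controls were buffer EC0 wells for no effect and acetylcholine ECmax response for full effect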
* hit, by the source's call; i = inactive; . = no result given; + = active, no number.

SMILES | TRPC4 inh | TRPC4 PAM | TRPC6 inhibitor | TRPC6 activator | TRPC4 act | HEK293 MPD ctr-2 | HEK293 MPD ctr 2-2 | TRPC4/MOR mod | TRPC4/MOR inh 2 | TRPC6 block conf | TRPC6 act conf | others
Nc1c(C(=O)c2ccccc2)sc2nsc(SCCN3CCCC3)c12 | i | i | i | 65* | 86* | + | i | 272%* | 36%* | i | 513%*
Cc1nc(N)nc(N)c1CCCc1ccc(Cl)c(Cl)c1 | i | i | -5.7* | i | i | i | i | i | 50%* | 40%* | i
CN1CCN(c2nc3c(c(=O)[nH]c(=O)n3C)n2CCSc2nnnn2-c2ccccc2)CC1 | i | i | -8.5* | i | i | -236%* | i | -27%* | 62%* | 60%* | i
CCOc1ccc(-n2c(SCC(=O)N3CCC(C(=O)O)CC3)nc3ccccc3c2=O)cc1 | i | i | i | i | i | . | . | . | . | . | .
CCOC(Cn1cc(C)c(=O)[nH]c1=O)OCC | i | i | i | i | i | . | . | . | . | . | .
COc1ccc(C(=O)N/N=C/c2ccc(OC)c(COc3ccc(F)cc3F)c2)cc1 | i | i | i | i | i | . | . | . | . | . | .
C(#Cc1ccccc1)C[N+]1(CC#Cc2cccc3ccccc23)CCCC1 | i | i | -5.5* | i | i | i | i | -14%* | i | i | i
CN1CCN(S(=O)(=O)c2ccc(NC(=O)c3cccc(S(=O)(=O)N4CCCC4)c3)cc2)CC1 | i | i | -5.5* | i | i | i | i | i | i | i | i
COc1ccc(CN(C(=O)c2cc(=O)c3cc(C)cc(C)c3o2)C2CCS(=O)(=O)C2)cc1 (stereo unspecified) | i | i | i | i | i | . | . | . | . | . | .
Oc1ccc(Nc2nc(NCC3CCCO3)c3ccccc3n2)cc1 (stereo unspecified) | i | i | -6.5* | i | i | i | i | -12%* | 56%* | 38%* | i
CCOC(=O)N1CCN(S(=O)(=O)c2cc([N+](=O)[O-])c(C)cc2C)CC1 | i | i | i | i | i | . | . | . | . | . | .
Cc1cc(C)n(-c2nnc(C)n2/N=C/c2cc(Br)ccc2OCc2ccccc2)n1 | i | i | i | i | i | . | . | . | . | . | .
CCOC(=O)C1(C)/C(=N/Nc2ccccc2OC)C(=O)C(=O)N1c1ccccc1 (stereo unspecified) | i | i | -8.1* | i | i | -226%* | i | -40%* | 68%* | 44%* | i
Cc1ccc(C)c2nc3sc(C(=O)N4CCOCC4)c(N)c3cc12 | i | i | -8.7* | 33* | 74* | 898%* | i | 128%* | i | i | 78%*
CCN(CC)CCN1c2ccccc2Sc2ccc3ccccc3c21 | i | i | -6* | i | i | i | i | i | i | i | i
Cc1ccc(C)c(N2CCN(c3ccncc3N)CC2)c1 | i | i | -6.5* | i | i | i | i | i | 52%* | i | i
CCCCCCCCCCCCOC(=O)C[N+](C)(C)C | -6* | i | -6.9* | i | i | . | . | . | . | 56%* | i | TRPC4 spec 2=i;TRPC4 spec=0.8%*;HEK293 MPD ctr 2-1=324%*;HEK293 MPD ctr-1=i
CCC1(CC)Cc2ccccc2C(C2=C(O)CC(C)(C)CC2=O)=N1 | i | i | i | i | i | . | . | . | . | . | .
O=C1NC(Nc2nccs2)(C(F)(F)F)C(=O)N1CCc1ccccc1 (stereo unspecified) | i | i | i | i | i | . | . | . | . | . | .
CC(C)(C)OC(=O)NC1CC2CCCC(C1)N2Cc1ccccc1 (stereo unspecified) | i | i | -5.6* | i | i | i | 88%* | 14%* | 29%* | 74%* | .
O=C(NC(=S)Nc1ccccc1N1CCCC1)c1ccc([N+](=O)[O-])cc1 | i | i | i | i | i | . | . | . | . | . | .
COc1cc(C(=O)N(C)CCOc2ccccc2)ccc1OCC(=O)Nc1cccc(C(F)(F)F)c1 | i | i | i | i | i | . | . | . | . | . | .
Nc1ccc(/C=C/C(=O)c2cccs2)cc1 | i | i | i | 81* | 92* | + | + | 291%* | 76%* | . | 543%*
O=c1[nH]cc(S(=O)(=O)Nc2ccc3c(c2)OCO3)c(=O)[nH]1 | i | i | i | i | i | . | . | . | . | . | .
COCCNC(=O)c1cc2c(=O)n3cccc(C)c3nc2n(Cc2ccncc2)c1=N | i | i | -11* | i | i | . | . | . | . | i | i | TRPC4 spec 2=78%*;TRPC4 spec=-11%*;HEK293 MPD ctr 2-1=-118%*;HEK293 MPD ctr-1=-230%*
CC1Cc2ccccc2N1S(=O)(=O)c1cccc(C(=O)N2CC(=O)Nc3ccccc32)c1 (stereo unspecified) | i | i | i | i | i | . | . | . | . | . | .
Cn1nnnc1SCCNCc1ccccc1OCc1ccccc1Cl | i | i | -5.5* | i | i | 122%* | i | 24%* | 81%* | 44%* | .
Fc1ccccc1COc1ccc(Br)cc1CNCc1cccnc1 | i | i | i | i | i | . | . | . | . | . | .
